Test results reported in ChEMBL document CHEMBL4689842, “EUbOPEN Chemogenomics Library wave 1” (2021).

Tested on: U2OS
Experiment: Multiplex assay against U2OS
Type: toxicity, cell-based
Conditions: human
Outline: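 Live cells were stained at seeding with Hoechst33342, BioTracker Green Microtubule Cytoskeleton Dye, MitoTracker Red and Annexin V Alexa Fluor 680, then imaged on a CQ1 microscope at 37°C and 5% CO2 after compound addition. CellPathfinder machine-learning gating split cells into Hoechst high-intensity objects or normal cells. Normal cells were split into healthy, pyknosed or fragmented nuclei, and pyknosed cells into mitotic or apoptotic. Tubulin, mitochondrial-mass and membrane-permeability phenotypes are per cents of healthy-nucleus cells.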

[1] = 12 h, 1 µM, compound concentration 1 uM, replicate 1
[2] = 12 h, 1 µM, compound concentration 1 uM, replicate 2
[3] = 12 h, 10 µM, compound concentration 10 uM, replicate 1
[4] = 12 h, 10 µM, compound concentration 10 uM, replicate 2
[5] = 24 h, 1 µM, compound concentration 1 uM, replicate 1
[6] = 24 h, 1 µM, compound concentration 1 uM, replicate 2
[7] = 24 h, 10 µM, compound concentration 10 uM, replicate 1
[8] = 24 h, 10 µM, compound concentration 10 uM, replicate 2
[9] = 48 h, 1 µM, compound concentration 1 uM, replicate 1
[10] = 48 h, 1 µM, compound concentration 1 uM, replicate 2
[11] = 48 h, 10 µM, compound concentration 10 uM, replicate 1
[12] = 48 h, 10 µM, compound concentration 10 uM, replicate 2

## CN1CCN(Cc2ccc(Nc3ncc(Cl)c(Nc4ccccc4S(=O)(=O)N(C)C)n3)cc2)CC1 [DUBERMATINIB]
[1]
  Population Apoptotic (%): 73%
  Population Fragmented Nuclei (%): 20%
  Population Healthy Nuclei (%): 51%
  Population Hoechst High Intensity Objects (%): 11%
  Population Membrane Permeable-Phenotype (%): 6%
  Population Mitochondria Different-Phenotype (%): 9%
  Population Mitotic Cells (%): 26%
  Population Normal (%): 88%
  Population Pyknosed Nuclei (%): 27%
  Population Tubulin-Different-Phenotype (%): 6%
  Total Cell Count: 172
[2]
  Population Apoptotic (%): 100%
  Population Fragmented Nuclei (%): 13%
  Population Healthy Nuclei (%): 83%
  Population Hoechst High Intensity Objects (%): 10%
  Population Membrane Permeable-Phenotype (%): 4%
  Population Mitochondria Different-Phenotype (%): 16%
  Population Mitotic Cells (%): 0%
  Population Normal (%): 89%
  Population Pyknosed Nuclei (%): 2%
  Population Tubulin-Different-Phenotype (%): 11%
  Total Cell Count: 65
[3]
  Population Apoptotic (%): 78%
  Population Fragmented Nuclei (%): 25%
  Population Healthy Nuclei (%): 44%
  Population Hoechst High Intensity Objects (%): 12%
  Population Membrane Permeable-Phenotype (%): 9%
  Population Mitochondria Different-Phenotype (%): 40%
  Population Mitotic Cells (%): 21%
  Population Normal (%): 87%
  Population Pyknosed Nuclei (%): 29%
  Population Tubulin-Different-Phenotype (%): 28%
  Total Cell Count: 140
[4]
  Population Apoptotic (%): 73%
  Population Fragmented Nuclei (%): 45%
  Population Healthy Nuclei (%): 31%
  Population Hoechst High Intensity Objects (%): 9%
  Population Membrane Permeable-Phenotype (%): 28%
  Population Mitochondria Different-Phenotype (%): 38%
  Population Mitotic Cells (%): 26%
  Population Normal (%): 90%
  Population Pyknosed Nuclei (%): 22%
  Population Tubulin-Different-Phenotype (%): 42%
  Total Cell Count: 91
[5]
  Population Apoptotic (%): 88%
  Population Fragmented Nuclei (%): 29%
  Population Healthy Nuclei (%): 45%
  Population Hoechst High Intensity Objects (%): 10%
  Population Membrane Permeable-Phenotype (%): 11%
  Population Mitochondria Different-Phenotype (%): 14%
  Population Mitotic Cells (%): 11%
  Population Normal (%): 90%
  Population Pyknosed Nuclei (%): 25%
  Population Tubulin-Different-Phenotype (%): 4%
  Total Cell Count: 188
[6]
  Population Apoptotic (%): 0%
  Population Fragmented Nuclei (%): 11%
  Population Healthy Nuclei (%): 83%
  Population Hoechst High Intensity Objects (%): 6%
  Population Membrane Permeable-Phenotype (%): 4%
  Population Mitochondria Different-Phenotype (%): 36%
  Population Mitotic Cells (%): 100%
  Population Normal (%): 93%
  Population Pyknosed Nuclei (%): 4%
  Population Tubulin-Different-Phenotype (%): 14%
  Total Cell Count: 70
[7]
  Population Apoptotic (%): 84%
  Population Fragmented Nuclei (%): 38%
  Population Healthy Nuclei (%): 24%
  Population Hoechst High Intensity Objects (%): 19%
  Population Membrane Permeable-Phenotype (%): 4%
  Population Mitochondria Different-Phenotype (%): 45%
  Population Mitotic Cells (%): 15%
  Population Normal (%): 80%
  Population Pyknosed Nuclei (%): 37%
  Population Tubulin-Different-Phenotype (%): 22%
  Total Cell Count: 150
[8]
  Population Apoptotic (%): 95%
  Population Fragmented Nuclei (%): 30%
  Population Healthy Nuclei (%): 33%
  Population Hoechst High Intensity Objects (%): 14%
  Population Membrane Permeable-Phenotype (%): 55%
  Population Mitochondria Different-Phenotype (%): 55%
  Population Mitotic Cells (%): 4%
  Population Normal (%): 85%
  Population Pyknosed Nuclei (%): 36%
  Population Tubulin-Different-Phenotype (%): 65%
  Total Cell Count: 87
[9]
  Population Apoptotic (%): 82%
  Population Fragmented Nuclei (%): 29%
  Population Healthy Nuclei (%): 44%
  Population Hoechst High Intensity Objects (%): 8%
  Population Membrane Permeable-Phenotype (%): 8%
  Population Mitochondria Different-Phenotype (%): 28%
  Population Mitotic Cells (%): 17%
  Population Normal (%): 91%
  Population Pyknosed Nuclei (%): 25%
  Population Tubulin-Different-Phenotype (%): 11%
  Total Cell Count: 217
[10]
  Population Apoptotic (%): 100%
  Population Fragmented Nuclei (%): 16%
  Population Healthy Nuclei (%): 78%
  Population Mitochondria Different-Phenotype (%): 37%
  Population Mitotic Cells (%): 0%
  Population Pyknosed Nuclei (%): 4%
  Population Tubulin-Different-Phenotype (%): 17%
  Total Cell Count: 87
[11]
  Population Apoptotic (%): 92%
  Population Fragmented Nuclei (%): 40%
  Population Healthy Nuclei (%): 8%
  Population Hoechst High Intensity Objects (%): 30%
  Population Membrane Permeable-Phenotype (%): 33%
  Population Mitochondria Different-Phenotype (%): 50%
  Population Mitotic Cells (%): 7%
  Population Normal (%): 69%
  Population Pyknosed Nuclei (%): 51%
  Population Tubulin-Different-Phenotype (%): 33%
  Total Cell Count: 146
[12]
  Population Apoptotic (%): 85%
  Population Fragmented Nuclei (%): 24%
  Population Healthy Nuclei (%): 49%
  Population Hoechst High Intensity Objects (%): 20%
  Population Membrane Permeable-Phenotype (%): 80%
  Population Mitochondria Different-Phenotype (%): 84%
  Population Mitotic Cells (%): 14%
  Population Normal (%): 79%
  Population Pyknosed Nuclei (%): 26%
  Population Tubulin-Different-Phenotype (%): 76%
  Total Cell Count: 104
